From ChEMBL document CHEMBL4699639, “Discovery of Novel 2-Aniline-1,4-naphthoquinones as Potential New Drug Treatment for Leber's Hereditary Optic Neuropathy (LHON)” (J Med Chem, 2020)
Each block holds one compound with its values, some of them ahead of it. The source made the active and inactive calls. No cut-off for these calls is given here.

Tests used:
SH-SY5Y [1] = assay: Cytotoxicity against human SH-SY5Y cells assessed as reduction in cell viability at 25 uM incubated for 24 hrs by Celltiter-blue assay; type: cell-based
In short: (§1)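 HepG2 or SH-SY5Y seeded 10×10^3 per well the day before in 1 g/L glucose medium with 2% FBS. Medium replaced with fresh 2% FBS, 1 g/L glucose medium containing compound (25 µM) for 24 h at 37 °C. CellTiter-Blue added for 4 h, fluorescence read at 560/590 nm. Viability given as % of vehicle/untreated cells. Mean ± SEM of ≥3 independent runs.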

HepG2 [2] = assay: Suppression of rotenone-induced ATP depletion in human HepG2 cells assessed as increase in rescue of ATP level at 1 uM incubated for 2 hrs by Celltiter-Glo assay; type: functional, cell-based
In short: (§2)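 HepG2 cells seeded 10×10^3 per well in 1 g/L glucose, 2% FBS medium the day before. Switched to glucose- and FBS-free medium containing 10 µM rotenone, with compound added at the same time, 2 h at 37 °C. ATP read by CellTiter-Glo luminescence, normalized to DMSO cells without rotenone. Mean ± SEM of ≥3 independent runs. Complex III inhibitors, where used, at 50 nM.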

[3] = Cytotoxicity against […] assessed as reduction in cell viability by WST-1 assay; type: cell-based; conditions: r28
SH-SY5Y [4] = assay: Cytotoxicity against human SH-SY5Y cells assessed as reduction in cell viability by WST-1 assay; type: cell-based
HepG2 [5] = assay: Cytotoxicity against human HepG2 cells assessed as cell reduction in cell viability at 25 uM incubated for 24 hrs by Celltiter-blue assay; type: cell-based; conditions: hepg2, 24 h; in short: as §1
[6] = target: NAD(P)H dehydrogenase [quinone] 1 (Homo sapiens) (UniProt P15559); assay: Substrate activity at NQO1 in human HepG2 cells assessed as reduction in cell viability by WST-1 assay; type: cell-based
Chain of NAD(P)H dehydrogenase [quinone] 1 (Homo sapiens) (P15559 whole entry): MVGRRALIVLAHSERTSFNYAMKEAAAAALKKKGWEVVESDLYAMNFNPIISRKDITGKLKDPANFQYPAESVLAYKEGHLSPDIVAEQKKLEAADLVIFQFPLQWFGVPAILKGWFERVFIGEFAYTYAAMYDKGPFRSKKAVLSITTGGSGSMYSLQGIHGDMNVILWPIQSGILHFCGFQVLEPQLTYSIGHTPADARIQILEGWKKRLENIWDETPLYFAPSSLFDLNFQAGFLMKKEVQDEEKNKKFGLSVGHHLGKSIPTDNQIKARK

[7] = target: NAD(P)H dehydrogenase [quinone] 1 (Homo sapiens) (UniProt P15559); assay: Substrate activity at NQO1 in human HepG2 cells assessed as reduction in cell viability in presence of NQO1 inhibitor dicoumarol by WST-1 assay; type: cell-based
[8] = (§3) Suppression of rotenone-induced ATP depletion in human HepG2 cells assessed as rescue of ATP level at 5 uM incubated for 2 hrs by Celltiter-Glo assay relative to control; type: functional; in short: as §2
[9] = Cytotoxicity against human HepG2 cells assessed as cell viability at 25 uM incubated for 24 hrs by Celltiter-blue assay relative to control; type: cell-based; conditions: read-out: Activity; in short: as §1
[10] = Suppression of rotenone-induced ATP depletion in human HepG2 cells assessed as rescue of ATP level incubated for 2 hrs by Celltiter-Glo assay relative to control; type: functional; design: concentration or dose not given beside the values; in short: as §2
[11] = target: NAD(P)H dehydrogenase [quinone] 1 (Homo sapiens) (UniProt P15559); assay: Substrate activity at recombinant NQO1 (unknown origin) assessed as reduction in NADH level at 20 uM measured for 6 mins by microplate reader analysis
HepG2 [12] = assay: as §3; type: functional; in short: as §2
HepG2 [13] = assay: Suppression of rotenone-induced ATP depletion in human HepG2 cells assessed as rescue of ATP level at 5 uM incubated for 2 hrs in presence of NQO1 irreversible inhibitor ES936 by Celltiter-Glo assay; type: functional, cell-based
HepG2 [14] = assay: Cytotoxicity against human HepG2 cells assessed as reduction in cell viability incubated for 24 hrs by Celltiter-blue assay; type: cell-based; conditions: HepG2, 24 h
SH-SY5Y [15] = assay: Cytotoxicity against human SH-SY5Y cells assessed as reduction in cell viability incubated for 24 hrs by Celltiter-blue assay; type: cell-based
HepG2 [16] = assay: Suppression of rotenone-induced ATP depletion in human HepG2 cells assessed as rescue of ATP level at 5 uM incubated for 2 hrs in presence of complex III inhibitor myxothiazol by Celltiter-Glo assay; type: functional, cell-based; in short: as §2
HepG2 [17] = assay: Suppression of rotenone-induced ATP depletion in human HepG2 cells assessed as rescue of ATP level at 5 uM incubated for 2 hrs in presence of complex III inhibitor antimycin by Celltiter-Glo assay; type: functional, cell-based; in short: as §2
HepG2 [18] = assay: Suppression of rotenone-induced ATP depletion in human HepG2 cells assessed as rescue of ATP level at 5 uM incubated for 2 hrs in presence of NQO1 inhibitor dicoumarol by Celltiter-Glo assay; type: functional, cell-based
[19] = Suppression of rotenone-induced ATP depletion in human HepG2 cells incubated for 2 hrs by Celltiter-Glo assay; type: functional, cell-based; conditions: HepG2, 2 h; in short: as §2
HepG2 [20] = assay: Suppression of rotenone-induced ATP depletion in human HepG2 cells assessed as increase in rescue of ATP level at 0.1 to 1 uM incubated for 2 hrs by Celltiter-Glo assay; type: functional, cell-based; conditions: dose microM 0.1-1, time 2.0 hrs; in short: as §2

SMILES: O=C1C=C(NCc2ccccc2)C(=O)c2ccccc21
Activity (SH-SY5Y [1]): Toxic
Activity (HepG2 [2]): Active

SMILES: CCSC1=C(Nc2cccc(C(F)(F)F)c2)C(=O)c2ccccc2C1=O
Activity (SH-SY5Y [1]): Toxic
Activity [3]: Non-Toxic
Activity (SH-SY5Y [4]): Non-Toxic
Activity (HepG2 [5]): Toxic
Activity [6]: Active
Activity (HepG2 [2]): Active
Activity [7]: inactive

SMILES: O=C1C(Cl)=C(NCc2ccccc2)C(=O)c2ccccc21
Activity (SH-SY5Y [1]): Toxic
Activity [8]: 70%
Activity (HepG2 [2]): Active

SMILES: CSC1=C(Nc2cccc(C(F)(F)F)c2)C(=O)c2ccccc2C1=O
Activity (SH-SY5Y [1]): Non-Toxic

SMILES: O=C(OC1=C(c2ccccc2)C(=O)c2ccccc2C1=O)c1cccc([N+](=O)[O-])c1
Activity (SH-SY5Y [1]): Toxic

SMILES: O=C1C(Br)=C(NCCc2ccccn2)C(=O)c2ccccc21
Activity (SH-SY5Y [1]): Toxic

SMILES: CC(C)OC1=C(Nc2ccccc2)C(=O)c2ccccc2C1=O
Activity (HepG2 [2]): inactive

SMILES: COC1=C(Nc2cccc(C(F)(F)F)c2)C(=O)c2ccccc2C1=O
Activity (SH-SY5Y [1]): Non-Toxic
Activity [3]: Non-Toxic
Activity [8]: 70%
Activity (SH-SY5Y [4]): Non-Toxic
Activity [6]: Active
Activity (HepG2 [2]): Active
Activity [7]: inactive

SMILES: CSC1=C(Nc2cc(C(F)(F)F)ccc2F)C(=O)c2ccccc2C1=O
Activity (SH-SY5Y [1]): Non-Toxic
Activity (HepG2 [2]): Active

SMILES: O=C1C(Cl)=C(NCCc2ccccc2)C(=O)c2ccccc21
Activity (HepG2 [2]): Active

Activity [11]: inactive
SMILES: CNC1=C(Nc2ccc(F)c(C(F)(F)F)c2)C(=O)c2ccccc2C1=O
Activity (SH-SY5Y [1]): Non-Toxic
viability at 24 h, 25 µM [9]: 95.8%
Activity [10]: 14.7%

SMILES: O=C1C(Cl)=C(NCc2cccc(C(F)(F)F)c2)C(=O)c2ccccc21
Activity (HepG2 [2]): Active

SMILES: O=C1C(Cl)=C(NCCC(F)(F)F)C(=O)c2ccccc21
Activity (HepG2 [12]): inactive

SMILES: CCCCNC1=C(Cl)C(=O)c2ccccc2C1=O
Activity (SH-SY5Y [1]): Toxic
Activity [8]: 70%

SMILES: COC1=C(Nc2ccccc2)C(=O)c2ccccc2C1=O
Activity (SH-SY5Y [1]): Non-Toxic
Activity (HepG2 [2]): inactive

SMILES: O=C1C=C(NCCc2ccccc2)C(=O)c2ccccc21
Activity (SH-SY5Y [1]): Toxic

SMILES: O=C1C=C(NCCCCO)C(=O)c2ccccc21
Activity (SH-SY5Y [1]): Toxic

SMILES: CC(C)SC1=C(Nc2cccc(C(F)(F)F)c2)C(=O)c2ccccc2C1=O
Activity (SH-SY5Y [1]): Toxic
Activity (HepG2 [5]): Toxic
Activity (HepG2 [2]): Active

Activity [11]: Active
SMILES: COC1=C(Nc2ccc(F)c(C(F)(F)F)c2)C(=O)c2ccccc2C1=O
Activity (HepG2 [13]): inactive
Activity (SH-SY5Y [1]): Non-Toxic
Activity [3]: Non-Toxic
IC50 (HepG2 [14]): > 100 µM
Activity (SH-SY5Y [4]): Non-Toxic
viability at 24 h, 25 µM [9]: 96.5%
IC50 (SH-SY5Y [15]): > 100 µM
Activity (HepG2 [16]): inactive
Activity (HepG2 [17]): inactive
Activity [10]: 58.6%
Activity (HepG2 [18]): inactive
EC50 [19]: 0.46 µM
Activity [6]: Active
Activity (HepG2 [20]): Active
Activity (HepG2 [2]): Active
Activity [7]: inactive

SMILES: CC1=C(SC(C)(C)C)C(=O)c2ccccc2C1=O
Activity (SH-SY5Y [1]): Toxic
Activity [8]: 70%

Activity [11]: inactive
SMILES: CNC1=C(Nc2ccccc2)C(=O)c2ccccc2C1=O
Activity (SH-SY5Y [1]): Non-Toxic
